The source made the active and inactive calls. The calls are words filed in the database; no cut-off is given here.

Test [1] concerns TPC1. Kind of test: Anti-proliferative activity against human TPC1 cells assessed as reduction in cell proliferation incubated for 72 hrs. In kind it is functional, cell-based. The settings on record: TPC1, 72 h. In a few lines:
(§1)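 Cells grown in DMEM with 10% fetal bovine serum at 37°C/5% CO2, then exposed to a series of compound concentrations or DMSO mock. Proliferation curves were recorded for each line.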

In test [2] the test system is BCPAP. Kind of test: Anti-proliferative activity against human BCPAP cells assessed as reduction in cell proliferation incubated for 72 hrs. In kind it is functional, cell-based. A digest of the protocol: as §1
Test [3] relates to MDA-MB-231. Kind of test: Anti-proliferative activity against human MDA-MB-231 cells assessed as reduction in cell proliferation incubated for 72 hrs. In kind it is functional, cell-based. The settings on record: MDA-MB-231, 72 h. A digest of the protocol:
as §1

In test [4] the test system is MCF7. Description: Anti-proliferative activity against human MCF7 cells assessed as reduction in cell proliferation incubated for 72 hrs. It is filed as functional, cell-based. Conditions: MCF7, 72 h. A digest of the protocol:
as §1

Test [5] relates to TPC1. Kind of test: Inhibition of c-MYC expression in human TPC1 cells at 0.25 to 1 uM after 6 to 24 hrs by qRT-PCR analysis. In kind it is functional, cell-based. Conditions: dose 0.25-1 µM, time 6-24 hrs. In a few lines: (§2)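 Cells in DMEM/10% FBS were treated with the indicated compound concentrations or DMSO mock. Total RNA was purified and reverse-transcribed, and transcript levels were measured by EvaGreen-based qRT-PCR.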
In general terms: In qPCR the cycle at which signal appears reflects the starting amount.

Test [6] relates to BCPAP. Description: Inhibition of c-MYC expression in human BCPAP cells at 0.25 to 1 uM after 6 to 24 hrs by qRT-PCR analysis. It is filed as functional, cell-based. The settings on record: dose 0.25-1 µM, time 6-24 hrs. In a few lines:
as §2

In test [7] the test system is MDA-MB-231. Kind of test: Inhibition of c-MYC expression in human MDA-MB-231 cells at 0.25 to 1 uM after 6 to 24 hrs by qRT-PCR analysis. The settings on record: dose 0.25-1 µM, time 6-24 hrs. In kind it is functional, cell-based. A digest of the protocol:
as §2

For test [8], the system named is MCF7. Description: Inhibition of c-MYC expression in human MCF7 cells at 0.25 to 1 uM after 6 to 24 hrs by qRT-PCR analysis. In kind it is functional, cell-based. The settings on record: dose 0.25-1 µM, time 6-24 hrs. A digest of the protocol: as §2
Test [9] has as its target Mediator of RNA polymerase II transcription subunit 1 (Homo sapiens) (UniProt Q15648). Kind of test: Inhibition of MED1 in human TPC1 cells assessed as reduction of […] binding to all active RUNX2 regulatory elements (ENH11,ENH13) at 1 uM by ChIP analysis. It is filed as cell-based. A digest of the protocol: (§3)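 Cells were treated with 1 μM compound or DMSO mock, 24 h unless otherwise specified. ChIP used anti-MED1 antibody at the RUNX2 P2 promoter and active enhancer regions. An unrelated region upstream of P2 served as negative control. Enrichment is expressed as percentage of input.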

The target is the same in test [10]. Kind of test: Inhibition of MED1 in human MDA-MB-231 cells assessed as reduction of […] binding to all active RUNX2 regulatory elements (ENH11,ENH13) at 1 uM by ChIP analysis. It is filed as cell-based. A digest of the protocol:
as §3

Test [11] has the same target. Description: Inhibition of MED1 in human BCPAP cells assessed as reduction of […] binding to all active RUNX2 regulatory elements (ENH11) at 1 uM by ChIP analysis. It is filed as cell-based. A digest of the protocol:
as §3

Test [12] shares this target. Description: Partial inhibition of MED1 in human MCF7 cells assessed as partial reduction of […] binding to all active RUNX2 regulatory elements (ENH3,ENH13) at 1 uM by ChIP analysis. It is filed as cell-based. A digest of the protocol:
as §3

Chain of Mediator of RNA polymerase II transcription subunit 1 (Homo sapiens) (Q15648 whole entry): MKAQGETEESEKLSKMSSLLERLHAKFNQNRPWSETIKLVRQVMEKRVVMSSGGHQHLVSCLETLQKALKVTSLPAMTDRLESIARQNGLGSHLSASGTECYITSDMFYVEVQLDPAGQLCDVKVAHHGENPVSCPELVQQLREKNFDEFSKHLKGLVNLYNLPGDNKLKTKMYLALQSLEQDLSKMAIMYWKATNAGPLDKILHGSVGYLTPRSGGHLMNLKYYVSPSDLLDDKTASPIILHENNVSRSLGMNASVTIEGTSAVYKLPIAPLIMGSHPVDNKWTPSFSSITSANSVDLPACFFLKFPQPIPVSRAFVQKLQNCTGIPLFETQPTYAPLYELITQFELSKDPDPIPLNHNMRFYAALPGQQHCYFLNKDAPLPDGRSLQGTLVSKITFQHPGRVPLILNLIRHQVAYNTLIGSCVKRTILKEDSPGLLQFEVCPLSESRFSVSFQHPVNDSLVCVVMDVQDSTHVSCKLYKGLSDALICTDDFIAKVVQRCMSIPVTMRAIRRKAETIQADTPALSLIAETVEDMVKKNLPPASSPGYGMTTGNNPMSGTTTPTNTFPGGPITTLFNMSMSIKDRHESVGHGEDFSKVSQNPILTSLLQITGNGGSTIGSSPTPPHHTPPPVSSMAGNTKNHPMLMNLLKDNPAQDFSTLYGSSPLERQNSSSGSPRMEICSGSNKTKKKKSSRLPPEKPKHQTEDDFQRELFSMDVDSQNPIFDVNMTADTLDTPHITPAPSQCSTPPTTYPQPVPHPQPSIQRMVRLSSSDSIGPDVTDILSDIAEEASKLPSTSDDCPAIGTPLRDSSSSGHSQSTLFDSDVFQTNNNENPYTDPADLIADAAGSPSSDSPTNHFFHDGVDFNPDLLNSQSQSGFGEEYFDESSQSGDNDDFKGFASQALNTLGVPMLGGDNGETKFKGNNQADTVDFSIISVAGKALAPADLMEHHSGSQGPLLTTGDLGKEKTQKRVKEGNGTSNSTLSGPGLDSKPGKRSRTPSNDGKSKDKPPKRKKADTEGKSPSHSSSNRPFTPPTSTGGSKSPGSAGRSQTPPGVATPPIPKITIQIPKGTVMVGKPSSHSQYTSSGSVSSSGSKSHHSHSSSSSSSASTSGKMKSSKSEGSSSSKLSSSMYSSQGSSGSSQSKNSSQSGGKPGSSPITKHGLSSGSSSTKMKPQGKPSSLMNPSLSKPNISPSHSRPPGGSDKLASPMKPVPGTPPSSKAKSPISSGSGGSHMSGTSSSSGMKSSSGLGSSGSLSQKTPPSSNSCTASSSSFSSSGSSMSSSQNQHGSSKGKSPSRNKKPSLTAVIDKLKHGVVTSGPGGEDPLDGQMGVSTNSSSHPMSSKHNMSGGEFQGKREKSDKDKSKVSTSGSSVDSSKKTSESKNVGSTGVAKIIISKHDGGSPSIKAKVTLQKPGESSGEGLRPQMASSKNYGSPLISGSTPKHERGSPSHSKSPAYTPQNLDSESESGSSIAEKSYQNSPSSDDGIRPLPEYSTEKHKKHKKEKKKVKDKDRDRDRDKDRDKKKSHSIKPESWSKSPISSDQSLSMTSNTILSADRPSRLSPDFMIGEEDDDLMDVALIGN

Broadly, the IC50 is the point on the concentration scale where inhibition reaches its midpoint. In the case of `Cc1sc2c(c1C)C(c1ccc(Cl)cc1)=N[C@@H](CC(=O)OC(C)(C)C)c1nnc(C)n1-2`, the IC50 in test [1] was found to be 462 nM; in test [2], 254 nM; in [3], 507 nM; in [4], 12000 nM. In addition, the inhibition entry in test [5], in test [6], in test [7] and in [8] was “inactive” in each case. For the same compound, the inhibition result in test [9], in test [10], in test [11] and in [12] was “Active” in each case.

Source of the values: ChEMBL document CHEMBL5674875, “RUNX2 expression in thyroid and breast cancer requires the cooperation of three non-redundant enhancers under the control of BRD4 and c-JUN” (Nucleic Acids Res, 2017).
